ChEMBL document CHEMBL4304754, “Development of α-GalCer Analogues with an α-Fluorocarbonyl Moiety as Th2-Selective Ligands of CD1d” (ACS Med Chem Lett, 2019)
The source made the active and inactive calls. The rule behind the calls is not given here.

Columns and labels:
[1] = biological target: T1, Antigen-presenting glycoprotein CD1d (Mus musculus) (UniProt P11609+P11610); assay: Binding affinity to CD1d in C57BL/6 mouse HMNC cells assessed as iNKT cells stimulation by measuring increase in IL-2 production at 25 nM incubated for 72 hrs by ELISA; assay type: cell-based
How it was run: (§1)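 Primary murine hepatic mononuclear cells (HMNCs), which contain iNKT cells, were incubated with each glycolipid at 25 nM for 72 h. Cytokines released into the medium were quantified by ELISA, with α-GalCer as positive control.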

[2] = biological target: T1, Antigen-presenting glycoprotein CD1d (Mus musculus); assay: Covalent binding affinity to mouse CD1d at 5 equivalent incubated in DBPS buffer with tween 20 for 3 hrs by MALDI-TOF analysis; assay type: protein assay
How it was run: (§2)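 Samples of CD1d protein incubated with each ligand were analysed by MALDI-TOF mass spectrometry. The aim was to detect covalent conjugates formed between a CD1d cysteine and the ligand's α-fluorocarbonyl group.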

[3] = biological target: T1, Antigen-presenting glycoprotein CD1d (Mus musculus); assay: Covalent binding affinity to mouse CD1d at 5 equivalent incubated in DBPS buffer without tween 20 for 3 hrs by MALDI-TOF analysis; assay type: protein assay; how it was run: as §2
[4] = biological target: T1, Antigen-presenting glycoprotein CD1d (Mus musculus); assay: Binding affinity to CD1d in C57BL/6 mouse HMNC cells assessed as iNKT cells stimulation by measuring Th1-type cytokine, IFNgamma production at 25 nM incubated for 72 hrs by ELISA; assay type: cell-based; how it was run: as §1
[5] = biological target: T1, Antigen-presenting glycoprotein CD1d (Mus musculus); assay: Covalent binding affinity to mouse CD1d at 10 equivalent incubated for 3 hrs by coomassie blue staining based SDS-PAGE analysis; assay type: protein assay
How it was run: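 CD1d protein was incubated with each ligand under several reported or modified conditions. Samples were then denatured and resolved by SDS-PAGE. Gels were stained with Coomassie blue to look for covalent CD1d–ligand adduct bands alongside intact protein.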

[6] = biological target: T1, Antigen-presenting glycoprotein CD1d (Mus musculus); assay: Binding affinity to CD1d in C57BL/6 mouse HMNC cells assessed as iNKT cells stimulation by measuring increase in Th2-type cytokine, IL-4 production at 25 nM incubated for 72 hrs by ELISA; assay type: cell-based; how it was run: as §1
[7] = biological target: T1, Antigen-presenting glycoprotein CD1d (Mus musculus); assay: Binding affinity to CD1d in C57BL/6 mouse HMNC cells assessed as iNKT cells stimulation by measuring increase in ratio of IL-4 to IFNgamma (IL-4/IFNgamma) level at 25 nM incubated for 72 hrs by ELISA; assay type: cell-based
[8] = biological target: T1, Antigen-presenting glycoprotein CD1d (Mus musculus); assay: Binding affinity to CD1d in C57BL/6 mouse HMNC cells assessed as iNKT cells stimulation by measuring increase in IL17 production at 25 nM incubated for 72 hrs by ELISA; assay type: cell-based; how it was run: as §1
[9] = biological target: T1, Antigen-presenting glycoprotein CD1d (Mus musculus); assay: Covalent binding affinity to mouse CD1d at 14.6 equivalent incubated in tris buffer with tween 20 at pH 7.5 to 8 for 16 hrs by MALDI-TOF MS analysis; assay type: protein assay; how it was run: as §2
[10] = biological target: T1, Antigen-presenting glycoprotein CD1d (Mus musculus); assay: Covalent binding affinity to mouse CD1d at 14.6 equivalent incubated in tris buffer without tween 20 at pH 7.5 to 8 for 16 hrs by MALDI-TOF MS analysis; assay type: protein assay; how it was run: as §2

Activity [1]	Activity [2]	Activity [3]	Activity [4]	Activity [5]	Activity [6]	Activity [7]	Activity [8]	Activity [9]	Activity [10]	SMILES
Active	inactive	inactive	inactive	inactive	Active	Active	Active	–	–	CCCCCCCCCCCCCC[C@@H](O)[C@@H](O)[C@H](CO[C@H]1O[C@H](CO)[C@H](O)[C@H](O)[C@H]1O)NC(=O)CCCCCCCCCCCCCCCCCCC(=O)CF
Active	inactive	inactive	inactive	inactive	Active	Active	Active	inactive	inactive	CCCCCCCCCCCCCC[C@@H](O)[C@@H](O)[C@H](CO[C@H]1O[C@H](CO)[C@H](O)[C@H](O)[C@H]1O)NC(=O)CCCCCCCCCCCCCCCCCCCCC(=O)CF
Active	inactive	inactive	inactive	inactive	Active	Active	Active	–	–	CCCCCCCCCCCCCC[C@@H](O)[C@@H](O)[C@H](CO[C@H]1O[C@H](CO)[C@H](O)[C@H](O)[C@H]1O)NC(=O)CCCCCCCCCCCCCCCCCCCC(=O)CF

The remaining lines, values behind:

SMILES	Activity [1]	Activity [2]	Activity [3]	Activity [4]	Activity [5]	Activity [6]	Activity [7]	Activity [8]	Activity [9]	Activity [10]
CCCCCCCCCCCCCCCCCCCCCCCCCC(=O)N[C@@H](CO[C@H]1O[C@H](CO)[C@H](O)[C@H](O)[C@H]1O)[C@H](O)[C@H](O)CCCCCCCCCCCCCC	Active	–	–	–	–	Active	–	Active	–	–
CCCCCCCCCCCCCC[C@@H](O)[C@@H](O)[C@H](CO[C@H]1O[C@H](CO)[C@H](O)[C@H](O)[C@H]1O)NC(=O)CCCCCCCCCCCCCCCCC(=O)CF	Active	inactive	inactive	inactive	inactive	Active	–	–	–	–
CCCCCCCCCCCCCC[C@@H](O)[C@@H](O)[C@H](CO[C@H]1O[C@H](CO)[C@H](O)[C@H](O)[C@H]1O)NC(=O)CCCCCCCCCCCCCCCCCC(=O)CF	Active	inactive	inactive	inactive	inactive	Active	Active	–	–	–
CCCCCCCCCCCCCCCCCCCCCCCC(=O)N[C@@H](CO[C@H]1O[C@H](CO)[C@H](O)[C@H](O)[C@H]1O)[C@H](O)[C@H](O)CCCCC	–	–	–	inactive	–	inactive	Active	–	–	–
